According to the M2OR odorant receptor database:

Key:
Details in all cases: stereoisomer not certain
[1] = biological target: T1, UniProt Q8VFP5
T1 sequence (whole entry): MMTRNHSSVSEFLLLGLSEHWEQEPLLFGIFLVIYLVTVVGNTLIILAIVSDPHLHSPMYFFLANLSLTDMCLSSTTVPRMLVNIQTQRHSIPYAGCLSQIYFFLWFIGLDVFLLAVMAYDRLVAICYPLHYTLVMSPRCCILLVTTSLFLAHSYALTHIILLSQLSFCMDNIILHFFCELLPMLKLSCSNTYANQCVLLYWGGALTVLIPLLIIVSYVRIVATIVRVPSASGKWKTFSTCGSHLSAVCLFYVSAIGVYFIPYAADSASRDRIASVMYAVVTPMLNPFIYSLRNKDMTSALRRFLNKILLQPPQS
Summary of the method: (§1)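 Assay methods differ from source to source, frequently being transient luciferase assays in mammalian cell lines. For each receptor–molecule pair, the label responsive (active) applies when the original authors judged the measured signal statistically different from baseline, and non-responsive (inactive) applies otherwise.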

[2] = biological target: T2, UniProt Q8VG01
T2 sequence (whole entry): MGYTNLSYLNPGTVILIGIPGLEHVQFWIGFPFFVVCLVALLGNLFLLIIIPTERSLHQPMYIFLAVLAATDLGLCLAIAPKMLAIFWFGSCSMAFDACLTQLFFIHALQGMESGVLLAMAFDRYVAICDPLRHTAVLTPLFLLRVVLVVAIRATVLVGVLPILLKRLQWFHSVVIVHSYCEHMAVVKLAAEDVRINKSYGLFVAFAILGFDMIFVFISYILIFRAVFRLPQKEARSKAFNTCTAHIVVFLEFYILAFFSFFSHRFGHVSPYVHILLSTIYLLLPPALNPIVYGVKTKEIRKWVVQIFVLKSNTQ
Summary of the method: as §1

[3] = biological target: T3, UniProt Q8VG27
T3 sequence (whole entry): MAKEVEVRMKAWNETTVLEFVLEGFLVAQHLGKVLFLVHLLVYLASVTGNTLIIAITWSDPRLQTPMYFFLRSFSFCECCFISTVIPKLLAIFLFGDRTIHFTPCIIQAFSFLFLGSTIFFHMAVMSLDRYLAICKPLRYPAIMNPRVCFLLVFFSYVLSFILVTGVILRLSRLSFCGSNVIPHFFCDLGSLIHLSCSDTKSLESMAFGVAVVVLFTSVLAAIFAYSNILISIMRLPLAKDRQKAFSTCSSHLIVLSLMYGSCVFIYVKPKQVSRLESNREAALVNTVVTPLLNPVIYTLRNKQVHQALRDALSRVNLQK
Summary of the method: as §1

[4] = biological target: T4, UniProt Q8VG53
T4 sequence (whole entry): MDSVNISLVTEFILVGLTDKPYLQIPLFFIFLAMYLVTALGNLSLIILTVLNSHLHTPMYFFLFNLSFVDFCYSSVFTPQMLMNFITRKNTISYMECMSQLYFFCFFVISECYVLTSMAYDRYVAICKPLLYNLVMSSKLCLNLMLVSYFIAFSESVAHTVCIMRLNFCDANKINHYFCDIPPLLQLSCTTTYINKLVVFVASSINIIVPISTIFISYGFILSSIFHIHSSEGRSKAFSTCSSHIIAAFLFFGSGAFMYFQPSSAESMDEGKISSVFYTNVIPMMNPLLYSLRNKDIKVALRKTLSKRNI
Summary of the method: as §1

[5] = biological target: T5, UniProt Q8VG64
T5 sequence (whole entry): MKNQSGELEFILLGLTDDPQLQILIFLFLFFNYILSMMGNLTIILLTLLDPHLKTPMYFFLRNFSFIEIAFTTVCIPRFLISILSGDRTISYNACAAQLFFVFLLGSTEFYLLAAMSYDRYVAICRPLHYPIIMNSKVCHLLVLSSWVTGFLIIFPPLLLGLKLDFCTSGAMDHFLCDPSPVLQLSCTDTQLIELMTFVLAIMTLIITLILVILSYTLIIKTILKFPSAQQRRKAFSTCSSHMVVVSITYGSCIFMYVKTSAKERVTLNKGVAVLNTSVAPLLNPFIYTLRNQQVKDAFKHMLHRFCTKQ
Summary of the method: as §1

[6] = biological target: T6, UniProt Q8VGB9
T6 sequence (whole entry): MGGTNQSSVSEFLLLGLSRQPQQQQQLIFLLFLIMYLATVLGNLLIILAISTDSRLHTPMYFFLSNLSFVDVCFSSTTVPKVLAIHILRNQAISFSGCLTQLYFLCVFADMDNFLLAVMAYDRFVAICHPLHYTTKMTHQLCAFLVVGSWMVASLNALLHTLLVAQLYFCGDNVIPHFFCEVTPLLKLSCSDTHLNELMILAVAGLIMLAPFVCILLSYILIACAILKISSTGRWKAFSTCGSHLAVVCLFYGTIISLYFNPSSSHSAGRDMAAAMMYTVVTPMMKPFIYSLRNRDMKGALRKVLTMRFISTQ
Summary of the method: as §1

[7] = biological target: T7, UniProt Q8VFZ6
T7 sequence (whole entry): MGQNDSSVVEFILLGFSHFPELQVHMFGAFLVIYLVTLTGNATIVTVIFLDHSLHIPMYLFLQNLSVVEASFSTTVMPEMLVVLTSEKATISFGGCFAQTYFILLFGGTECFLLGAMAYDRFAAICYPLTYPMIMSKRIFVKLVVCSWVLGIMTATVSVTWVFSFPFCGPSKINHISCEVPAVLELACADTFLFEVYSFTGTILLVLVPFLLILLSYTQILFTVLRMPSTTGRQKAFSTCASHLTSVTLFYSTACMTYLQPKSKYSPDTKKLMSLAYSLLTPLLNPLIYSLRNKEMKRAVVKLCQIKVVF
Summary of the method: as §1

[8] = biological target: T8, UniProt Q8VG22
T8 sequence (whole entry): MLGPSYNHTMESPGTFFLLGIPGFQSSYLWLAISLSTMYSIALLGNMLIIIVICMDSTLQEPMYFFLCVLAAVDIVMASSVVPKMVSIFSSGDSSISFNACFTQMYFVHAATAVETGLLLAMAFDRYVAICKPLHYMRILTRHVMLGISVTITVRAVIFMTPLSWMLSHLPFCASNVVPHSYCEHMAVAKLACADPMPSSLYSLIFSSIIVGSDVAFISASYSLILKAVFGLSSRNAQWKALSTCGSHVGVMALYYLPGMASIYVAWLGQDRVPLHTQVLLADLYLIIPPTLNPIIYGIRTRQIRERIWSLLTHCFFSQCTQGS
Summary of the method: as §1

[9] = biological target: T9, UniProt Q8VG49
T9 sequence (whole entry): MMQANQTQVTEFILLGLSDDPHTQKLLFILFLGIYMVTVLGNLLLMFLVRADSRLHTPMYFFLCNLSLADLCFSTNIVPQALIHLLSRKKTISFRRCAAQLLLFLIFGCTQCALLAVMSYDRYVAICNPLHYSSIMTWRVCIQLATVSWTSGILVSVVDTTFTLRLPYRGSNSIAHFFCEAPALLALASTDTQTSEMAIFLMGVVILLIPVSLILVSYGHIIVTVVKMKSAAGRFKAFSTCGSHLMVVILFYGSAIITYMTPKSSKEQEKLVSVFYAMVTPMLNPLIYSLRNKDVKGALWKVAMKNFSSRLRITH
Summary of the method: as §1

[10] = biological target: T10, UniProt Q8VG77
T10 sequence (whole entry): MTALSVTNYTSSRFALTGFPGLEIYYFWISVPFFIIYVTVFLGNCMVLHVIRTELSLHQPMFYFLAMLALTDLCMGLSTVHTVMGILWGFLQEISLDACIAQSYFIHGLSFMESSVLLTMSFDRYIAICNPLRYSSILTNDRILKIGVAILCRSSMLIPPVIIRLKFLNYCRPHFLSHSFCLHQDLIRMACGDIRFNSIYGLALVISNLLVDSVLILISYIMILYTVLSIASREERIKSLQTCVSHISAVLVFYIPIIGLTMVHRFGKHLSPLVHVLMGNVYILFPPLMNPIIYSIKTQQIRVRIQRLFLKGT
Summary of the method: as §1

[11] = biological target: T11, UniProt Q8VG96
T11 sequence (whole entry): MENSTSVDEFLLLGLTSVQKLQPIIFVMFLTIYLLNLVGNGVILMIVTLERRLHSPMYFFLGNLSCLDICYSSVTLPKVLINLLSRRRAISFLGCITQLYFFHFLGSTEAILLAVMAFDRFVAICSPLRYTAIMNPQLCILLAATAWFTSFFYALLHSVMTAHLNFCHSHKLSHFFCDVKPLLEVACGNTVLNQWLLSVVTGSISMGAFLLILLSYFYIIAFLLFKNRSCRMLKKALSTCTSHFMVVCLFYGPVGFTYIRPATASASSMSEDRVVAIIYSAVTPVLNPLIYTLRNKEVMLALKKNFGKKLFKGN
Summary of the method: as §1

[12] = biological target: UniProt Q8VG26
Summary of the method: as §1

[13] = biological target: UniProt Q8VG28
Summary of the method: as §1

Sequence of UniProt Q8VG26 (Q8VG26 as listed by the source): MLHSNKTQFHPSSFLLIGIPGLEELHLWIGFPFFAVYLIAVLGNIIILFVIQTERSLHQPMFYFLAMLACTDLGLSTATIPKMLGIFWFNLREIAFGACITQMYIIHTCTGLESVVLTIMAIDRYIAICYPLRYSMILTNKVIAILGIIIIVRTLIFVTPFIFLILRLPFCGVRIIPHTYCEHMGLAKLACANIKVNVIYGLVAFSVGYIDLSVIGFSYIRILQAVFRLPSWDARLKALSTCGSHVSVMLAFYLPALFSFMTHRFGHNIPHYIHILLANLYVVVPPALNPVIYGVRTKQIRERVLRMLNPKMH
Sequence of UniProt Q8VG28 (Q8VG28 as listed by the source): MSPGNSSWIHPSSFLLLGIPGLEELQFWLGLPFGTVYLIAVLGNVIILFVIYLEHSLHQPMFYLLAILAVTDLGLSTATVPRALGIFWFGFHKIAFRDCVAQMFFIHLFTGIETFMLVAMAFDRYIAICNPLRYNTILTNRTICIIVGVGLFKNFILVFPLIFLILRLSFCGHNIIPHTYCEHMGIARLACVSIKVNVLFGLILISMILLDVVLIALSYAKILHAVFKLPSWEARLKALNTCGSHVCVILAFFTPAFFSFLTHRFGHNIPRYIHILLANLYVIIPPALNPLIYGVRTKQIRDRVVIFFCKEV

| SMILES | odorant receptor agonist call [1] | odorant receptor agonist call [2] | odorant receptor agonist call [3] | odorant receptor agonist call [4] | odorant receptor agonist call [5] | odorant receptor agonist call [6] | odorant receptor agonist call [7] | odorant receptor agonist call [8] | odorant receptor agonist call [9] | odorant receptor agonist call [10] | odorant receptor agonist call [11] | odorant receptor agonist call [12] | odorant receptor agonist call [13] |
| --- | --- | --- | --- | --- | --- | --- | --- | --- | --- | --- | --- | --- | --- |
| CCCCCC=CCCC=O | inactive | inactive | inactive | inactive | inactive | inactive | – | – | – | – | – | – | – |
| CCc1ncc(C)nc1CC | inactive | inactive | inactive | inactive | inactive | inactive | – | – | – | – | – | – | – |
| Cc1c(C)c(C)c(C=O)c(C)c1C | inactive | inactive | inactive | inactive | inactive | inactive | – | – | – | – | – | – | – |
| CC=C(C)C=O | inactive | inactive | inactive | inactive | inactive | inactive | – | – | – | – | – | – | – |
| CC1CC=CCCCCCCCCCC(=O)C1 (centres undefined) | inactive | inactive | inactive | inactive | inactive | inactive | – | – | – | – | – | – | – |
| CCCCOC=O | inactive | inactive | inactive | inactive | inactive | inactive | inactive | inactive | inactive | inactive | inactive | – | – |
| CCSCC | inactive | inactive | inactive | inactive | inactive | inactive | – | – | – | – | – | – | – |
| CCCCC=O | inactive | inactive | inactive | inactive | inactive | inactive | – | – | – | – | – | inactive | inactive |
| OCC=Cc1ccccc1 | inactive | inactive | inactive | inactive | inactive | inactive | – | – | – | – | – | – | – |
| O=C(O)CCCCCCCCC(=O)O | inactive | inactive | inactive | inactive | inactive | inactive | – | – | – | – | – | – | – |
| C1CCOCC1 | inactive | inactive | inactive | inactive | inactive | inactive | – | – | – | – | – | – | – |
| CCN(CC)CC | inactive | inactive | inactive | inactive | inactive | inactive | – | – | – | – | – | – | – |
| CC(C)CCN | inactive | inactive | inactive | inactive | inactive | inactive | – | – | – | – | – | – | – |
| CC(=O)OCC=C(C)C | inactive | inactive | inactive | inactive | inactive | inactive | inactive | inactive | inactive | inactive | inactive | – | – |
| OCCCCCCCCCO | inactive | inactive | inactive | inactive | active | inactive | – | – | – | – | – | – | – |
| CCCCCCC(C)O (centres undefined) | inactive | inactive | inactive | inactive | inactive | inactive | – | – | – | – | – | – | – |
| O=C([O-])CCCCCCCC(=O)[O-].[H+].[H+] | inactive | inactive | inactive | inactive | inactive | inactive | – | – | – | – | – | inactive | inactive |
| CC(CC=O)CCCC(C)(C)O (centres undefined) | inactive | inactive | inactive | inactive | inactive | inactive | – | – | – | – | – | – | – |
| Cc1ccc2c(c1)OCC(=O)CO2 | inactive | inactive | inactive | inactive | inactive | inactive | – | – | – | – | – | – | – |
| CCc1nccnc1CC | inactive | inactive | inactive | inactive | inactive | inactive | – | – | – | – | – | – | – |
